PAFAH2 inh: PAFAH2 (human) inhibition. AID 492956. Q99487. inhibition, % at 3.39 µM. 0.99% of 340,000 active. recombinant PAFAH2, FP-rhodamine activity probe, fluorescence polarization;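 active = inhibition above the mean over all tested compounds plus 3 SD, cut at about 30% in these data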;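 also: inhibitors block probe labeling of enzyme so polarization drops; 0% = enzyme with DMSO and 100% = wells lacking PAFAH2 protein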
PAFAH1B3 inh: blocks human PAF acetylhydrolase 1B catalytic subunit 3; recombinant PAFAH1B3, FP-rhodamine probe, fluorescence polarization; inhibition, % at 3.39 µM; 0.28% of 340,000 active;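 active = inhibition above the screen-wide average of all tested compounds plus 3 SD, cut at about 25% in these data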;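 also: 0% = enzyme with DMSO only and 100% = wells lacking PAFAH1B3 protein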
Target sequence (Q15102 whole entry, looked up): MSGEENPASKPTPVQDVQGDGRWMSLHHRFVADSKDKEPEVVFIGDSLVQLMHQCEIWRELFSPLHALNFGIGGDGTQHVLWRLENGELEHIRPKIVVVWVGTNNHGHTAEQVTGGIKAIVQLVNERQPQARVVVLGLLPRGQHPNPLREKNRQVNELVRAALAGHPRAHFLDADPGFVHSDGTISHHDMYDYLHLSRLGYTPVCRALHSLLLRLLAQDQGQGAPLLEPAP
ARFGAP1 inh: inhibits rat ARF GTPase activating protein 1; Q62848; Arfgap1-stimulated ARF1 GTP hydrolysis, GDP FP detection; inhibition, % at 16.5 µM; 0.26% of 360,000 active; AID 651572;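 active = inhibition above a per-plate limit, mean inhibition of low control wells plus 3 SD, cut at about 25% in these data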;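 also: 0% = DMSO wells with enzyme and 100% = wells lacking Arfgap1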
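System: truncated rat Arfgap1 GAP domain / Medium: HEPES-based buffer, pH 7.5 / Also added: N-terminally truncated human ARF1-GTP substrate / Incubation: enzyme reaction 120 min at 25 °C after 20 min preincubation / Measured by: FP of antibody-bound GDP Alexa 633 tracer, ex 620/em 688 nm / Replicates: singlicate, each compound tested once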
ASAP1 GAP inh: ASAP1 ArfGAP inhibition | ASAP1-stimulated ARF1 GTP hydrolysis, GDP FP detection | inhibition, % at 16.5 µM | 0.19% of 360,000 active; in the data active = inhibition above about 25%;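 also: 0% = vehicle with enzyme and substrate and 100% = no enzyme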
pPAFAH inh: pPAFAH (human) enzyme inhibition; Q13093; recombinant pPAFAH, FP-rhodamine probe fluorescence polarization; inhibition, % at 3.39 µM; 1.5% of 330,000 active; AID 463082;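 active = inhibition above the mean inhibition across the screen plus 3 SD, cut at about 25% in these data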;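 also: inhibitors block binding of the rhodamine activity-based probe so polarization drops; 0% = enzyme with DMSO and 100% = wells lacking pPAFAH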
Target sequence (Q13093 whole entry, looked up): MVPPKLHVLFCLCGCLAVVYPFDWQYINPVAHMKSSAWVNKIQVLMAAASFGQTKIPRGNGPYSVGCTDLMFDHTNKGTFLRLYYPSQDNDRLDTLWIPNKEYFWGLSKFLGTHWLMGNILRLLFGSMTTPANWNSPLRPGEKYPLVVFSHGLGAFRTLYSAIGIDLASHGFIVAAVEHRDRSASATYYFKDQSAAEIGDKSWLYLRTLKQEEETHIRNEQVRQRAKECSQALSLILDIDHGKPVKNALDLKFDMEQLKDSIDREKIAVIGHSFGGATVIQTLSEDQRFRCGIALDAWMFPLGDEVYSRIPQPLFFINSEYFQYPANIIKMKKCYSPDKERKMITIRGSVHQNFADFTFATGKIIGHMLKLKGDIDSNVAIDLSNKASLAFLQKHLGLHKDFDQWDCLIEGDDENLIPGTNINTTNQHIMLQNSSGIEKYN
PAFAH1B2 FP inh: PAFAH1B2 (human) inhibition; P68402; 1.2% of 340,000 active; inhibition, % at 3.39 µM; recombinant PAFAH1B2, FP-rhodamine activity probe, fluorescence polarization;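 active = inhibition above the mean of all tested compounds plus 3 SD, cut at about 24% in these data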;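 also: 0% = enzyme with DMSO and 100% = wells lacking PAFAH1B2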
Active calls of the source: *; . = not tested or not shown. Most compounds without a hit are left out; they make up all but 2.8% or so of the library.

SMILES | PAFAH2 inh | PAFAH1B3 inh | ARFGAP1 inh | ASAP1 GAP inh | pPAFAH inh | PAFAH1B2 FP inh
Cc1ccc(NS(=O)(=O)c2cccc(C(=O)NCCCN3CCOCC3)c2)cc1 | 10 | -1 | 2 | 2 | 34* | 1
COc1ccc(-c2cc(-c3c(O)c(OC)c4occc4c3OC)[nH]n2)cc1OC | 17 | 10 | 14 | 1 | 34* | 4
Cc1ccc(-n2cccc2/C=C2\C(=N)N3N=C(c4ccco4)SC3=NC2=O)cc1 | 16 | 7 | -11 | 5 | 15 | 32*
CC(C)(C)NC(=O)C(=O)NNC(=O)COc1ccc(Br)cc1 | 1 | 3 | -2 | -1 | 0 | 31*
O=C(Nc1ccc(N2CCOCC2)cc1)C1(c2ccc(Cl)cc2)CCC1 | -2 | -4 | 5 | 7 | 8 | 80*
C/C(=N/OC(=O)C1CC12CCC2)c1ccc(Br)cc1 (stereo unspecified) | 51* | 5 | 4 | -4 | 5 | 52*
O=C(NCCCN1CCOCC1)c1ccc(Sc2cccc(Cl)c2)c([N+](=O)[O-])c1 | 2 | 2 | 4 | 0 | 32* | -1
O=C(NCCO)c1ccc(Cl)c(Cl)c1 | -4 | 3 | -2 | -1 | 0 | -6
O=C(COC(=O)c1ccc(Cl)c(S(=O)(=O)N2CCCCC2)c1)NC1CCCCC1 | . | . | -5 | -9 | . | .
CCCc1nc2ccccc2c(C(=O)OCC(=O)Nc2cccc(S(=O)(=O)N3CCOCC3)c2)c1CC | -24 | -9 | 28* | 5 | -19 | -11
CN(C)c1ccc(C(=O)OCC(=O)NCCCc2ccccc2)cc1 | 85* | -3 | 4 | -10 | 33* | 6
Cc1onc(-c2ccccc2)c1-c1ccnn1C(=O)NC(C)C | -6 | 4 | 2 | 11 | 8 | -8
COc1ccc(C(=O)N2CCc3ccccc32)cc1S(=O)(=O)N1CCOCC1 | -1 | -1 | 3 | 11 | 0 | -1
Nc1ccn([C@@H]2O[C@H](CNCc3ccc(N4CCNCC4)cc3)[C@@H](O)[C@H]2O)c(=O)n1 | . | . | 8 | 6 | . | .
[O-][n+]1cccc2c(Br)cc(Br)c(O)c21 | 13 | 21 | 6 | 10 | 34* | 4
O=C(NCCCCc1ccccc1)c1cccc(NC(=O)c2ccccc2)c1 | -5 | 3 | 1 | 16 | . | -3
C=CC(COCc1ccccc1)N([C@@H](Cc1ccccc1)C(=O)OC)S(=O)(=O)c1ccccc1Br (stereo partly specified) | -9 | 6 | 5 | -7 | -6 | -5
CCNC(=S)NNC(=O)c1ccccn1 | -7 | 10 | 7 | -3 | -2 | 7
Cc1ccc(C)c(S(=O)(=O)NC2CCSC2=O)c1 (stereo unspecified) | -3 | 6 | 0 | -4 | . | -2
CCCCn1c(N)c(C(=S)NC(=O)CC(C)(C)C)c(=O)n(C)c1=O | -2 | 4 | 0 | -16 | -2 | 27*
O=[N+]([O-])c1ccccc1S(=O)(=O)NCCSc1ccccc1 | 12 | 7 | 2 | -5 | 1 | 29*
O=C(NN1CCCCC1)NN1CCCCC1 | . | . | -9 | -3 | . | .
COc1ccc(OC)c(S(=O)(=O)NCC(c2ccco2)N2CCc3ccccc32)c1 (stereo unspecified) | 3 | -5 | 5 | -8 | 4 | 3
c1coc(C2Nc3cccc4cccc(c34)N2)c1 | . | . | . | . | 26* | .
O=C(O)c1ccc(N/N=C/c2cn(Cc3ccc(F)cc3)c3ccccc23)cc1 | 15 | 5 | 0 | -11 | 29* | 6
SMILES | PAFAH2 inh | PAFAH1B3 inh | ARFGAP1 inh | ASAP1 GAP inh | pPAFAH inh | PAFAH1B2 FP inh
N#Cc1c(N)[nH]c2ccc(Sc3ccccc3)cc12 | 7 | 14 | 22 | 1 | . | 35*
O=C(c1ccc(CS(=O)Cc2ccc(Cl)cc2)o1)N1CCN(c2ccc(F)cc2)CC1 (stereo unspecified) | 1 | 3 | -9 | 5 | 30* | 11
O=C(N[C@@H](Cc1ccc(Br)cc1)C(=O)O)OCC1c2ccccc2-c2ccccc21 | 6 | -2 | -1 | 2 | 14 | 70*
COc1ccc(Nc2nnc(-c3ccc4c(c3)OCO4)o2)cc1 | . | . | -1 | 3 | . | .
CCOC(=O)N1CCN(S(=O)(=O)c2ccc(C(=O)N(CCN(C)C)c3nc4ccc(Cl)cc4s3)cc2)CC1 | -6 | -7 | -1 | 4 | -4 | -4
N#CC1(C#N)C(c2ccccc2)OC23CCCCC2C1(C#N)C(=N)O3 (stereo unspecified) | 26 | 20 | 16 | -14 | 16 | 15
O=C1CCC(=O)N1c1ccc(S(=O)(=O)Nc2ccc(Br)cc2)cc1 | -10 | -4 | 3 | 8 | 33* | 6
N/C(Cc1cccc2ccccc12)=N\OC(=O)c1cccs1 | -3 | 3 | . | . | 15 | 0
Cc1noc(NS(=O)(=O)c2ccc(NC(=O)Nc3ccc(Cl)c(Cl)c3)cc2)c1C | -19 | 18 | 0 | 11 | 25* | 14
CCC(=O)c1ccc(OCC(=O)N2CCN(c3ncccn3)CC2)cc1 | 0 | 5 | -7 | -5 | 6 | 3
Cc1cccc(S(=O)(=O)N2C[C@@H](O)COC[C@@H]3O[C@H](CC(=O)NCCCN4CCOCC4)CC[C@H]32)c1 | . | . | 11 | 9 | . | .
C[C@H](CO)N1C[C@H](C)[C@@H](CN(C)C(=O)Nc2ccc(F)cc2)Oc2ccc(NS(C)(=O)=O)cc2C1=O | -2 | 1 | -3 | -1 | 3 | -2
O=C(COC(=O)C1CCC1)Nc1cccc(Cl)c1 | 3 | -2 | 9 | 5 | 0 | 0
Cc1cnc(C(=O)OCC(=O)Nc2ccc(C)c(S(=O)(=O)N3CCCCC3)c2)cn1 | 5 | 7 | -7 | 0 | 1 | 0
CN(C)S(=O)(=O)c1cccc(NC(=O)C2CCCN(C(=O)c3ccc(Cl)cc3)C2)c1 (stereo unspecified) | . | . | 5 | -2 | . | .
COc1ccccc1NC(=O)COC(=O)/C=C/c1ccccc1[N+](=O)[O-] | 12 | 8 | 10 | -8 | 26* | 3
O=C(Nc1ccc(F)cc1)Nc1ccc(N2CCCC2)c(S(=O)(=O)Nc2ccccc2Cl)c1 | -24 | -7 | 10 | 8 | 25* | -6
O=C(c1ccc(CS(=O)Cc2cccc(Cl)c2)o1)N1CCN(c2ccc(F)cc2)CC1 (stereo unspecified) | . | . | -13 | 1 | . | .
O=C(NCCCN1CCOCC1)c1ccc(Cl)c([N+](=O)[O-])c1 | . | . | 9 | -12 | 5 | .
O=C1NCCOC(=O)[C@H](Cc2ccc(F)cc2)C/C=C\C[C@H]1CC(=O)N(CCO)Cc1ccccc1 | 0 | 4 | 5 | -5 | 7 | 30*
Cc1cccc(C)c1-n1nnnc1C(c1cccs1)N1CCN(C/C=C/c2ccccc2)CC1 (stereo unspecified) | . | . | -4 | -13 | . | .
O=[N+]([O-])c1cccc(COc2ccc(CO)cc2)c1 | . | . | -2 | -11 | . | .

Screening results (PubChem)
